Key:
Bacilus subtilis = experiment: MIC, broth-microdilution method; type: cell-based
bacterial membranes = experiment: Membrane permeabilization, influx of viability stain SYTOX Green; type: cell-based, B. subtilis; settings: concentration twice the MIC value
Summary of the method: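 Live B. subtilis cells imaged over time by confocal microscopy after exposure to a lethal level of test compound. SYTOX Green was used as a viability stain, with its entry into cells read as membrane permeabilization.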

Substance: (−)-Himastatin [(−)-himastatin (1)]
- MIC (Bacilus subtilis): 1 µg/mL
- time to permeabilization of bacterial membranes (bacterial membranes): ≤ 30 min
